target: T1, Integrin alpha-IIb/beta-3 (Homo sapiens, UniProt P05106+P08514); test: Antagonism of fibrinogen binding to a purified human fibrinogen receptor preparation.; format: protein-complex assay
Outline: (§1)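 ELISA on purified human platelet GPIIb-IIIa with biotinylated fibrinogen as the ligand. Bound fibrinogen was detected with alkaline phosphatase-labeled goat anti-biotin and p-nitrophenyl phosphate substrate. Some runs added BSA at 4.5% (w/v) as a stand-in for plasma albumin.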

T1 sequence (P05106 27-788 limits assumed): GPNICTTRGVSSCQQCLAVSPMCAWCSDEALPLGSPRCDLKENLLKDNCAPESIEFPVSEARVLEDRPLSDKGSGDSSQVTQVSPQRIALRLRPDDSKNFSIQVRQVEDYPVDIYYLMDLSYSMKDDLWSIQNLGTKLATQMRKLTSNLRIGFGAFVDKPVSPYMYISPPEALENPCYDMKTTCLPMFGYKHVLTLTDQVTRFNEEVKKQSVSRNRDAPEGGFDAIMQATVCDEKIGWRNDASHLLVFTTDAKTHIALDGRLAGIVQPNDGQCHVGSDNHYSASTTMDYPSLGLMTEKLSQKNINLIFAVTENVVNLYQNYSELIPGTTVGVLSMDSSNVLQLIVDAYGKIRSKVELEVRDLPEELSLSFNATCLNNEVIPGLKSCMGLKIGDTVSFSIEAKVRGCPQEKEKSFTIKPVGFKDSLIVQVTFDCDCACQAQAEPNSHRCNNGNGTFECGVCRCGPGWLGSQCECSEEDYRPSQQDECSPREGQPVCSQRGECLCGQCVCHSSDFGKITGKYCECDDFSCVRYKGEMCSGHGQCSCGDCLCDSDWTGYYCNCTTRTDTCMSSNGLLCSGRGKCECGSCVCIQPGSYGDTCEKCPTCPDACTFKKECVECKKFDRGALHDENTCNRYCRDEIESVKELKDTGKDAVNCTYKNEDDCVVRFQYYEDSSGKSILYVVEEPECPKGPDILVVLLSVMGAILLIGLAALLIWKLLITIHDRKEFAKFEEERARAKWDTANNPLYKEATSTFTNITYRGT
T1 sequence (P08514 32-887 limits assumed): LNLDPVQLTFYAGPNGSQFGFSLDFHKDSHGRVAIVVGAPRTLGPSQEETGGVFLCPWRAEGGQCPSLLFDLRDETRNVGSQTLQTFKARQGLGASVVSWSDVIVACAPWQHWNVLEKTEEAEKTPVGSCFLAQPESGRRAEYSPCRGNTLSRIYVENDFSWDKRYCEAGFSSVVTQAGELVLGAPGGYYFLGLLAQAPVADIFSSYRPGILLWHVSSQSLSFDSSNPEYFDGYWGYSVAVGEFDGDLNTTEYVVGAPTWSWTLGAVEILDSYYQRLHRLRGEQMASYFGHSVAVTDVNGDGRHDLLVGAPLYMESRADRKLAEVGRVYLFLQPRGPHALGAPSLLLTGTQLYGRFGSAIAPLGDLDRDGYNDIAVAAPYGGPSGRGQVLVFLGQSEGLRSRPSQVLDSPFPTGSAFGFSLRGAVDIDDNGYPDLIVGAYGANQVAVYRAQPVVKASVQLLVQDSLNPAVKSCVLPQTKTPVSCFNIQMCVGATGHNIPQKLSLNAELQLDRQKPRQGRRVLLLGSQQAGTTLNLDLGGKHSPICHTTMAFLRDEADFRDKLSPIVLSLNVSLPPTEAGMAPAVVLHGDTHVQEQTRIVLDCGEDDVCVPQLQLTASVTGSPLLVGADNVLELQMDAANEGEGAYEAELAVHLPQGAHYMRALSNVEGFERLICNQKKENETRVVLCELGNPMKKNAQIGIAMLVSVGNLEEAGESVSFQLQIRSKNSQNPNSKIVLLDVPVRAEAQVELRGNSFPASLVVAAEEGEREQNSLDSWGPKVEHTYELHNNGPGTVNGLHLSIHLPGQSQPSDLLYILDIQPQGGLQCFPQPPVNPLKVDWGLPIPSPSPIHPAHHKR
T1 sequence (P08514 891-1039 limits assumed): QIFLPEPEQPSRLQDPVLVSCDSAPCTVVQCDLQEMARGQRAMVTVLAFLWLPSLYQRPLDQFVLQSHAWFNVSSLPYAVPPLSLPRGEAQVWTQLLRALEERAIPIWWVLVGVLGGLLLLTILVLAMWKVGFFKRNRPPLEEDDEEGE

Point of comparison: `N=C(N)c1ccc2[nH]c(C(=O)NCCCC(=O)NCC(=O)O)cc2c1`, IC50 7400 nM. Against it:
- N=C(N)c1ccc2sc(C(=O)NCCCCCCC(=O)O)cc2c1 — 8.7-fold lower, 850 nM
- N=C(N)c1ccc2[nH]c(C(=O)NCC(=O)NCCCC(=O)O)cc2c1 — within 1.5-fold, 9900 nM
- CCC(CCCCCNC(=O)c1cc2cc(C(=N)N)ccc2[nH]1)C(=O)O (stereo not drawn) — 3.6-fold higher, 27000 nM
- N=C(N)c1ccc(OCC(=O)NCCCCCCC(=O)O)cc1 — 6.7-fold lower, 1100 nM
- CCCCC(CCCCNC(=O)c1cc2cc(C(=N)N)ccc2[nH]1)CC(=O)O (stereo not drawn) — 9.4-fold lower, 790 nM
- Cn1c(C(=O)NCCCCCCC(=O)O)cc2cc(C(=N)N)ccc21 — 2.6-fold lower, 2900 nM
- N=C(N)c1ccc2[nH]c(C(=O)NCCCCC(CC(=O)O)c3ccccc3)cc2c1 (stereo not drawn) — 16-fold lower, 460 nM
- CC(CCCCCNC(=O)c1cc2cc(C(=N)N)ccc2[nH]1)C(=O)O (stereo not drawn) — within 1.5-fold, 6900 nM
- N=C(N)c1ccc2oc(C(=O)NCCCCCC(=O)O)cc2c1 — 3.2-fold lower, 2300 nM
- N=C(N)c1ccc2[nH]c(C(=O)NCCC(=O)NCCC(=O)O)cc2c1 — 9.7-fold lower, 760 nM
- CN(CCCCCCC(=O)O)C(=O)c1cc2cc(C(=N)N)ccc2[nH]1 — 22-fold lower, 340 nM
- N=C(N)c1ccc2[nH]c(C(=O)NCc3ccc(CCC(=O)O)cc3)cc2c1 — 1.9-fold lower, 4000 nM
- CCC(CCCCNC(=O)c1cc2cc(C(=N)N)ccc2[nH]1)CC(=O)O (stereo not drawn) — 17-fold lower, 440 nM
- CCCCCCC(CCCCNC(=O)c1cc2cc(C(=N)N)ccc2[nH]1)CC(=O)O (stereo not drawn) — 13-fold lower, 590 nM
- Cc1c(C(=O)NCCCCCCC(=O)O)[nH]c2ccc(C(=N)N)cc12 — 4.4-fold lower, 1700 nM
- CC(CCCCNC(=O)c1cc2cc(C(=N)N)ccc2[nH]1)CC(=O)O (stereo not drawn) — 24-fold lower, 310 nM
- N=C(N)c1ccc2c(C(=O)NCCCCCCC(=O)O)[nH]nc2c1 — 370-fold lower, 20 nM
- N=C(N)c1ccc2cc(C(=O)NCCCCCCC(=O)O)oc2c1 — 6.7-fold lower, 1100 nM

target: T1, Integrin alpha-IIb/beta-3; test: Inhibition of fibrinogen binding to purified Fibrinogen Receptor preparation in enzyme-linked immunosorbent assay (ELISA); format: protein-complex assay; outline: as §1

Compound `N=C(N)c1ccc2oc(C(=O)NCCCCCCCC(=O)O)cc2c1` has an IC50 of 3300 nM.

target: Integrin alpha-V/beta-3 (Homo sapiens, UniProt P05106+P06756); test: Inhibition of adhesive protein binding to alphaV-beta3 vitronectin receptor using ELISA; format: protein-complex assay
Outline: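 Vitronectin receptor ELISA on purified human placenta αvβ3 with biotinylated vitronectin as the ligand. Detection used alkaline phosphatase-labeled goat anti-biotin and p-nitrophenol phosphate. Compounds were tested up to 100 μM.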

Integrin alpha-V/beta-3, sequence (P05106 27-788 limits assumed): as the sequence (P05106 27-788 limits assumed) above
Integrin alpha-V/beta-3, sequence (P06756 31-889 limits assumed): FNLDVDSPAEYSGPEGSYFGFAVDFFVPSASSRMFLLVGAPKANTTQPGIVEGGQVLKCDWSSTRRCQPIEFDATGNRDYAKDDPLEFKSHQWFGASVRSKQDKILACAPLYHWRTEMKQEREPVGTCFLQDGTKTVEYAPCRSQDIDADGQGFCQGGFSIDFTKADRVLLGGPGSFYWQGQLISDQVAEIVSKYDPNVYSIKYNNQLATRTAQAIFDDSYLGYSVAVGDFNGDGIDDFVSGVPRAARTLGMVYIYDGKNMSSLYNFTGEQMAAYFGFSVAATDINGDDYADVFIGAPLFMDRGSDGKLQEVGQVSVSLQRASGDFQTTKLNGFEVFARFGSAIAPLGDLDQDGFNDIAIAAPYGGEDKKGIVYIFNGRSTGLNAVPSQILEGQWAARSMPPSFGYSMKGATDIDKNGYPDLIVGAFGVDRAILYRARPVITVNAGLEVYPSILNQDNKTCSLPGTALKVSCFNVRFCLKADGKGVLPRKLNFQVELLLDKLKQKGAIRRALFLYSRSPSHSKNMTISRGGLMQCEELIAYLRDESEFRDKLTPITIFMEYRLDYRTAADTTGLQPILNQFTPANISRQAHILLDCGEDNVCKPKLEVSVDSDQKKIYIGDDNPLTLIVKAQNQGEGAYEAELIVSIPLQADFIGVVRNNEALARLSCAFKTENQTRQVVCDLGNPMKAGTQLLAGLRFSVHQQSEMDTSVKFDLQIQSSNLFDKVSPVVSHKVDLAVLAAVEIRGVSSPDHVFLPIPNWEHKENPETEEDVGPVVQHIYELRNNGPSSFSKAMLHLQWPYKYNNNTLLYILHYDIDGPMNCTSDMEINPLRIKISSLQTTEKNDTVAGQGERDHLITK
Integrin alpha-V/beta-3, sequence (P06756 891-1048 limits assumed): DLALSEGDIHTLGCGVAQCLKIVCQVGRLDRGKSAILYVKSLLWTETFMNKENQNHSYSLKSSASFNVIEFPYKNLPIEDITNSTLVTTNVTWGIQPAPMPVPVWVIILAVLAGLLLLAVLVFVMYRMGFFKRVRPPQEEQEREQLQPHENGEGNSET

`N=C(N)c1ccc2c(C(=O)NCCCCCCC(=O)O)c[nH]c2c1` and `N=C(N)c1ccc2c(C(=O)NCCCCCCC(=O)O)[nH]nc2c1` cannot be ordered by IC50: > 100000 nM for the first, > 100000 nM for the second.

For `N=C(N)c1ccc2oc(C(=O)NCCCCCCC(=O)O)cc2c1`, the IC50 was > 100000 nM.

Source: ChEMBL document CHEMBL1130135, “Use of conformationally restricted benzamidines as arginine surrogates in the design of platelet GPIIb-IIIa receptor antagonists” (J Med Chem, 1997)
